Measured values taken from ChEMBL document CHEMBL3351994, “Synthesis and biological evaluation of novel millepachine derivatives as a new class of tubulin polymerization inhibitors” (J Med Chem, 2014).
Converted amounts (≈) assume the structure as drawn.

Experiments:
A-375 = experiment: Antiproliferative activity against human A375 cells assessed as inhibition of cell proliferation after 48 hrs by MTT assay; assay type: functional, cell-based; conditions: A-375, 48 h
Outline: (§1)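 Cells grown at 37 °C in humidified 5% CO2. K562, C26 and HCT lines in RPMI-1640; other lines in DMEM; both media with 10% FBS, penicillin and streptomycin. 1000 cells/well seeded, incubated overnight, then compound at various doses for 48 h. MTT added for 4 h, formazan dissolved in DMSO, absorbance read at 590 nm. IC50 from dose–response curves, mean ± SEM of at least three independent experiments.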

K562 = experiment: Antiproliferative activity against human K562 cells assessed as inhibition of cell proliferation after 48 hrs by MTT assay; assay type: functional, cell-based; conditions: K562, 48 h; outline: as §1
[1] = Antiproliferative activity against human HCT116 cells assessed as inhibition of cell proliferation after 48 hrs by MTT assay; assay type: functional, cell-based; conditions: HCT-116, 48 h
[2] = Antiproliferative activity against human HCT15 cells assessed as inhibition of cell proliferation after 48 hrs by MTT assay; assay type: functional, cell-based; conditions: HCT-15, 48 h; outline: as §1
[3] = Antiproliferative activity against human ES2 cells assessed as inhibition of cell proliferation after 48 hrs by MTT assay; assay type: functional, cell-based; conditions: ES-2, 48 h
AGS = experiment: Antiproliferative activity against human AGS cells assessed as inhibition of cell proliferation after 48 hrs by MTT assay; assay type: functional, cell-based; outline: as §1
U-251 = experiment: Antiproliferative activity against human U251 cells assessed as inhibition of cell proliferation after 48 hrs by MTT assay; assay type: functional, cell-based; conditions: U-251, 48 h; outline: as §1
[4] = Antiproliferative activity against adriamycin resistant human MCF7/ADR cells assessed as inhibition of cell proliferation after 48 hrs by MTT assay; assay type: functional, cell-based; conditions: NCI/ADR-RES; outline: as §1
[5] = Antiproliferative activity against taxol resistant human HCT8 cells assessed as inhibition of cell proliferation after 48 hrs by MTT assay; assay type: functional, cell-based; conditions: HCT-8, 48 h; outline: as §1
A2780cisR = experiment: Resistance index, ratio of IC50 for cisplatin resistant human […] cells to IC50 for parental human […] cells; assay type: functional
MCF7 = experiment: Resistance index, ratio of IC50 for adriamycin resistant human MCF7 cells to IC50 for parental human MCF7 cells; assay type: functional
HepG2 [6] = experiment: Induction of cell cycle arrest in human HepG2 cells assessed as accumulation at G0/G1 phase at 50 nM after 24 hrs by propidium iodide staining based flow cytometry (reference value: 58.2%); assay type: functional
HepG2 [7] = experiment: Induction of cell cycle arrest in human HepG2 cells assessed as accumulation at S phase phase at 50 nM after 24 hrs by propidium iodide staining based flow cytometry (reference value: 30.6%); assay type: functional
HepG2 [8] = experiment: Induction of cell cycle arrest in human HepG2 cells assessed as accumulation at G2/M phase phase at 50 nM after 24 hrs by propidium iodide staining based flow cytometry (reference value: 11.2%); assay type: functional
HepG2 [9] = experiment: Induction of cell cycle arrest in human HepG2 cells assessed as accumulation at S phase phase at 100 nM after 24 hrs by propidium iodide staining based flow cytometry (reference value: 30.6%); assay type: functional
HepG2 [10] = experiment: Induction of cell cycle arrest in human HepG2 cells assessed as accumulation at G2/M phase phase at 100 nM after 24 hrs by propidium iodide staining based flow cytometry (reference value: 11.2%); assay type: functional
HepG2 [11] = experiment: Induction of cell cycle arrest in human HepG2 cells assessed as accumulation at S phase phase at 200 nM after 24 hrs by propidium iodide staining based flow cytometry (reference value: 30.6%); assay type: functional
HepG2 [12] = experiment: Induction of cell cycle arrest in human HepG2 cells assessed as accumulation at G2/M phase phase at 200 nM after 24 hrs by propidium iodide staining based flow cytometry (reference value: 11.2%); assay type: functional
HepG2 [13] = experiment: Induction of apoptosis in human HepG2 cells assessed as viable cells at 50 nM after 24 hrs by annexin-V-FITC and propidium iodide staining based flow cytometry (reference value: 93.2%); assay type: functional; conditions: HepG2, 24 h, read-out: Activity
HepG2 [14] = experiment: Induction of apoptosis in human HepG2 cells assessed as early apoptotic cells at 50 nM after 24 hrs by annexin-V-FITC and propidium iodide staining based flow cytometry (reference value: 3.63%); assay type: functional
Outline: (§2)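 HepG2 cells treated with 50, 100 or 200 nM compound or DMSO vehicle for 24 or 48 h at 37 °C. Labeled with annexin-V-FITC and PI and analyzed by flow cytometry. Cells classified as early apoptotic (annexin-V+/PI−), late apoptotic (annexin-V+/PI+) or necrotic (annexin-V−/PI+).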

HepG2 [15] = experiment: Induction of apoptosis in human HepG2 cells assessed as late apoptotic cells at 100 nM after 24 hrs by annexin-V-FITC and propidium iodide staining based flow cytometry (reference value: 1.03%); assay type: functional; outline: as §2
HepG2 [16] = experiment: Induction of apoptosis in human HepG2 cells assessed as early apoptotic cells at 200 nM after 24 hrs by annexin-V-FITC and propidium iodide staining based flow cytometry (reference value: 3.63%); assay type: functional; outline: as §2
HepG2 [17] = experiment: Induction of apoptosis in human HepG2 cells assessed as late apoptotic cells at 200 nM after 24 hrs by annexin-V-FITC and propidium iodide staining based flow cytometry (reference value: 1.03%); assay type: functional; outline: as §2
HepG2 [18] = experiment: Induction of apoptosis in human HepG2 cells assessed as necrotic cells at 200 nM after 24 hrs by annexin-V-FITC and propidium iodide staining based flow cytometry (reference value: 2.16%); assay type: functional; outline: as §2
HepG2 [19] = experiment: Induction of apoptosis in human HepG2 cells assessed as necrotic cells at 50 nM after 48 hrs by annexin-V-FITC and propidium iodide staining based flow cytometry (reference value: 2.16%); assay type: functional
HepG2 [20] = experiment: Induction of apoptosis in human HepG2 cells assessed as viable cells at 100 nM after 48 hrs by annexin-V-FITC and propidium iodide staining based flow cytometry (reference value: 93.2%); assay type: functional; conditions: HepG2, 48 h, read-out: Activity
HepG2 [21] = experiment: Induction of apoptosis in human HepG2 cells assessed as early apoptotic cells at 200 nM after 48 hrs by annexin-V-FITC and propidium iodide staining based flow cytometry (reference value: 3.63%); assay type: functional; outline: as §2
HepG2 [22] = experiment: Induction of apoptosis in human HepG2 cells assessed as late apoptotic cells at 200 nM after 48 hrs by annexin-V-FITC and propidium iodide staining based flow cytometry (reference value: 1.03%); assay type: functional; outline: as §2
[23] = Solubility in PBS solution by nephelometry; assay type: physicochemical
Outline: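 Maximum soluble concentration in PBS, determined by nephelometry.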

Rattus norvegicus [24] = experiment: Systemic clearance in rat at 2.25 mg/kg, iv; assay type: ADME, organism-based; set-up: dose 2.25 mg/kg, route intravenous; conditions: in vivo
[25] = Cmax in rat at 2.25 mg/kg, iv; assay type: ADME, organism-based; set-up: dose 2.25 mg/kg, route intravenous; conditions: in vivo
Outline: (§3)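 Rat pharmacokinetics; oral and intravenous dosing, with group sizes of 5, 5 and 4 rats. Parameters derived: systemic clearance, volume of distribution, area under the plasma concentration–time curve, maximum plasma concentration and percent oral bioavailability.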

[26] = Oral bioavailability in rat at 9 mg/kg; assay type: ADME, organism-based; conditions: in vivo
Rattus norvegicus [27] = experiment: AUC in rat at 9 mg/kg, po; assay type: ADME, organism-based, Plasma; set-up: dose 9 mg/kg, route oral; conditions: in vivo; outline: as §3
[28] = Cmax in rat at 9 mg/kg, po; assay type: ADME, organism-based; set-up: dose 9 mg/kg, route oral; conditions: in vivo; outline: as §3

COc1ccc(/C=C/C(=O)c2ccc(OC)c3c2OC(C)(C)C=C3)cc1N
IC50 (A-375): 22 nM | IC50 (K562): 18 nM | IC50 [1]: 21 nM | IC50 [2]: 19 nM | IC50 [3]: 8 nM | IC50 (AGS): 10 nM | IC50 (U-251): 24 nM | IC50 [4]: 17 nM | IC50 [5]: 152 nM | Ratio IC50 (A2780cisR): 0.7 | Ratio IC50 (MCF7): 1.6 | Activity (HepG2 [6]): 56.6% | Activity (HepG2 [7]): 23.9% | Activity (HepG2 [8]): 19.5% | Activity (HepG2 [9]): 27.8% | Activity (HepG2 [10]): 37.4% | Activity (HepG2 [11]): 19.1% | Activity (HepG2 [12]): 43.3% | viability at 0.05 µM (HepG2 [13]): 88.8% | Activity (HepG2 [14]): 2.21% | Activity (HepG2 [15]): 12.43% | Activity (HepG2 [16]): 11.45% | Activity (HepG2 [17]): 23.46% | Activity (HepG2 [18]): 1.95% | Activity (HepG2 [19]): 2.76% | viability at 0.1 µM (HepG2 [20]): 48.8% | Activity (HepG2 [21]): 20.14% | Activity (HepG2 [22]): 34.72% | solubility kinetic [23]: 8 µg/mL (≈ 21.9 µM) | CL (Rattus norvegicus [24]): 20 mL/min/kg | Cmax [25]: 2940 ng/mL | bioavailability [26]: 28% | AUC (Rattus norvegicus [27]): 2040 ng·h/mL | Cmax [28]: 519 ng/mL
